Assay results taken from ChEMBL document CHEMBL1153793, “New pyridone, thioxopyridine, pyrazolopyridine and pyridine derivatives that modulate inflammatory mediators in stimulated RAW 264.7 murine macrophage” (Eur J Med Chem, 2009).
pIC50: −log10 of the molar value. Calls of active or inactive are those of the source. No cut-off for these calls is given here.

Legend:
RAW264.7 [1] = test: Effect on inflammatory mediators in LPS-stimulated mouse RAW264.7 cells assessed as PGE2 accumulation at 20% IC50 after 24 hrs by ELISA; assay type: functional
RAW264.7 [2] = test: Effect on inflammatory mediators in LPS-stimulated mouse RAW264.7 cells assessed as COX-2 accumulation at 20% IC50 after 24 hrs by dot immunoblotting; assay type: functional
Summary of the method: (§1)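 20 µg lysate protein dot-blotted, probed with anti-mouse COX-2 or 5-LO, detected by HRP/OPD and normalised to β-actin.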

[3] = Antioxidant activity assessed as superoxide radical scavenging activity; assay type: functional
Summary of the method: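 Non-cellular assay; superoxide generated by oxidation of 50 µM hypoxanthine with 12 mU xanthine oxidase. Scavenging followed as the rate of nitroblue tetrazolium reduction to formazan. SC50 taken from dose-dependent curves of serial dilutions; superoxide dismutase as standard inhibitor.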

RAW264.7 [4] = test: Effect on inflammatory mediators in LPS-stimulated mouse RAW264.7 cells assessed as nitrite accumulation at 20% IC50 after 24 hrs by Griess assay; assay type: functional
RAW264.7 [5] = test: Effect on inflammatory mediators in mouse RAW264.7 cells assessed as nitrite accumulation at 20% IC50 after 24 hrs by Griess assay; assay type: functional
[6] = Peroxyl radical scavenging activity assessed as trolox equivalents at 1 uM by ORAC assay
Summary of the method: (§2)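 β-Phycoerythrin fluorescence decay followed kinetically for 2 h at 37 °C with 1 µM compound, against peroxyl and hydroxyl radicals. One ORAC unit = net protection given by 1.0 µM Trolox.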

RAW264.7 [7] = test: Effect on inflammatory mediators in LPS-stimulated mouse RAW264.7 cells assessed as 5-LO accumulation at 20% IC50 after 24 hrs by dot immunoblotting; assay type: functional; summary of the method: as §1
[8] = Hydroxyl radical scavenging activity assessed as trolox equivalents at 1 uM by ORAC assay; assay type: functional; summary of the method: as §2
RAW264.7 [9] = test: Cytotoxicity against mouse RAW264.7 cells assessed as cell viability after 24 hrs by MTT assay; assay type: cell-based; details: RAW264.7, 24 h, in the assay text read “MTT assay” for “ultra gel clot assay”
Summary of the method: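 RAW 264.7 macrophages (5×10^4 cells/well) exposed 24 h at 37 °C to a range of compound concentrations, then read by MTT reduction to formazan, solubilised in acidic isopropanol. Viability expressed as mean % of untreated cells (n = 4); 1000 U/ml M-CSF as positive control. IC50 derived.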

RAW264.7 [10] = test: Effect on inflammatory mediators in LPS-stimulated mouse RAW264.7 cells assessed as TNF-alpha accumulation at 20% IC50 after 24 hrs by ELISA; assay type: functional
RAW264.7 [11] = test: Effect on inflammatory mediators in mouse RAW264.7 cells assessed as PGE2 accumulation at 20% IC50 after 24 hrs by ELISA; assay type: functional
RAW264.7 [12] = test: Effect on inflammatory mediators in mouse RAW264.7 cells assessed as COX-2 accumulation at 20% IC50 after 24 hrs by dot immunoblotting; assay type: functional; summary of the method: as §1
RAW264.7 [13] = test: Effect on inflammatory mediators in mouse RAW264.7 cells assessed as TNF-alpha accumulation at 20% IC50 after 24 hrs by ELISA; assay type: functional
RAW264.7 [14] = test: Effect on inflammatory mediators in mouse RAW264.7 cells assessed as 5-LO accumulation at 20% IC50 after 24 hrs by dot immunoblotting; assay type: functional; summary of the method: as §1
RAW264.7 [15] = test: Induction of phagocytosis in mouse RAW264.7 cells assessed as phagocytic activity against FITC-zymosan after 1 hr by fluorimetry; assay type: functional, cell-based
Summary of the method: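 Cells at 1×10^5/well in phenol red-free RPMI-1640 rested 24 h, then given compound for 1 h. FITC-zymosan added for a further 1 h; cells washed three times and lysed with Triton X-100. Fluorescence read at 485/530 nm and expressed relative to untreated cells (100%).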

RAW264.7 [16] = test: Effect on mouse RAW264.7 cell function assessed as FITC-LPS binding to macrophage after 15 mins by fluorimetry; assay type: functional, cell-based
Summary of the method: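 5×10^5 RAW 264.7 cells pre-incubated 15 min at 37 °C with compound in RPMI-1640 plus 10% FBS as the CD14/LBP source. FITC-LPS (200 ng/ml) then added for 1 h. After PBS wash, fluorescence read at ex 485/em 530 nm and median fluorescence intensity reported.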

RAW264.7 [17] = test: Effect on inflammatory mediators in mouse RAW264.7 cells assessed as COX-2 accumulation at 20 uM after 24 hrs by dot immunoblotting; assay type: functional
Summary of the method: (§3)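 Cells treated 24 h with 20 µM compound, with or without LPS (1 µg/ml). 20 µg soluble lysate protein dot-blotted onto nitrocellulose and probed with rabbit anti-mouse COX-2 or 5-LO, HRP anti-rabbit secondary and OPD colour. Intensity normalised to β-actin dots; four repeats.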

RAW264.7 [18] = test: Effect on inflammatory mediators in LPS-stimulated mouse RAW264.7 cells assessed as COX-2 accumulation at 20 uM after 24 hrs by dot immunoblotting; assay type: functional; summary of the method: as §3
RAW264.7 [19] = test: Effect on inflammatory mediators in mouse RAW264.7 cells assessed as 5-LO accumulation at 20 uM after 24 hrs by dot immunoblotting; assay type: functional; summary of the method: as §3
RAW264.7 [20] = test: Effect on inflammatory mediators in LPS-stimulated mouse RAW264.7 cells assessed as 5-LO accumulation at 20 uM after 24 hrs by dot immunoblotting; assay type: functional; summary of the method: as §3
RAW264.7 [21] = test: Effect on inflammatory mediators in mouse RAW264.7 cells assessed as nitrite accumulation at 20 uM after 24 hrs by Griess assay; assay type: functional
Summary of the method: (§4)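 Cells in phenol red-free RPMI-1640 with 10% FBS treated 24 h with 20 µM compound, with or without LPS (1 µg/ml). Supernatant mixed 1:1 with Griess reagent for 10 min, A550 read against a sodium nitrite standard curve, then normalised to BCA protein.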

RAW264.7 [22] = test: Effect on inflammatory mediators in LPS-stimulated mouse RAW264.7 cells assessed as TNF-alpha accumulation at 20 uM after 24 hrs by ELISA; assay type: functional
Summary of the method: (§5)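 RAW 264.7 given 20 µM compound for 24 h, alone or together with LPS at 1 µg/ml. TNF-α and PGE2 in harvested supernatants quantified with commercial ELISA kits per manufacturer; four repeats, means reported.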

RAW264.7 [23] = test: Effect on inflammatory mediators in mouse RAW264.7 cells assessed as TNF-alpha accumulation at 20 uM after 24 hrs by ELISA; assay type: functional; summary of the method: as §5
RAW264.7 [24] = test: Effect on inflammatory mediators in LPS-stimulated mouse RAW264.7 cells assessed as PGE2 accumulation at 20 uM after 24 hrs by ELISA; assay type: functional; summary of the method: as §5
RAW264.7 [25] = test: Effect on inflammatory mediators in LPS-stimulated mouse RAW264.7 cells assessed as nitrite accumulation at 20 uM after 24 hrs by Griess assay; assay type: functional; summary of the method: as §4
RAW264.7 [26] = test: Effect on inflammatory mediators in mouse RAW264.7 cells assessed as PGE2 accumulation at 20 uM after 24 hrs by ELISA; assay type: functional; summary of the method: as §5

| Structure (SMILES) | Activity (RAW264.7 [1]) [pg] | Activity (RAW264.7 [2]) [%] | SC50 [3] [µg/mL] | Activity (RAW264.7 [4]) [nmol] | Activity (RAW264.7 [5]) [nmol] | Activity [6] | Activity (RAW264.7 [7]) [%] | Activity [8] | pIC50 (RAW264.7 [9]) | Activity (RAW264.7 [10]) [pg] | Activity (RAW264.7 [11]) [pg] | Activity (RAW264.7 [12]) [%] | Activity (RAW264.7 [13]) [pg] | Activity (RAW264.7 [14]) [%] | Activity (RAW264.7 [15]) | Activity (RAW264.7 [16]) | further results |
| --- | --- | --- | --- | --- | --- | --- | --- | --- | --- | --- | --- | --- | --- | --- | --- | --- | --- |
| CC(C)c1ccc(-c2cc(-c3ccc4c(c3)CCCC4)nc(OCC(=O)NN)c2C#N)cc1 | 3405.5 | 92.6 | 42.5 | 596.4 | 440.24 | 0.81 | 91.8 | 0.99 | 4.56 | 5754.5 | 43.6 | 63.1 | 1364.75 | 33.12 | – | – | – |
| CCOC(=O)COc1nc(-c2ccc3c(c2)CCCC3)cc(-c2ccc(C(C)C)cc2)c1C#N | 2870.5 | 31.3 | 81.4 | 110.54 | 3.19 | 2.36 | 38.7 | 1.05 | < 4.30 | 2810.66 | 50.5 | 18.7 | 72.45 | 11.9 | Active | Active | – |
| CC(C)c1ccc(-c2cc(-c3ccc4c(c3)CCCC4)nc(OCC(=O)NCc3ccccc3)c2C#N)cc1 | 3260.2 | 20.1 | 24.6 | 32.75 | 10.19 | 2.22 | 61.7 | 3.44 | 5.00 | 615.33 | 48.15 | 20.6 | 69.65 | 21.7 | Active | – | – |
| CC(C)c1ccc(-c2cc(-c3ccc4c(c3)CCCC4)nc(Cl)c2C#N)cc1 | 2870.25 | 80.1 | > 100 | 611.68 | 439.13 | 0.92 | 94.6 | 1.1 | 5.08 | 5110.4 | 45.39 | 28.7 | 350.05 | 29.5 | – | inactive | Activity (RAW264.7 [17]): 28.7%; Activity (RAW264.7 [18]): 80.1%; Activity (RAW264.7 [19]): 29.5%; Activity (RAW264.7 [20]): 94.6% |
| COc1ccc(-c2cc(-c3ccc4c(c3)CCCC4)nc(Cl)c2C#N)cc1OC | – | – | 87.9 | – | – | 0.61 | – | 0.35 | < 4.30 | – | – | – | – | – | inactive | inactive | Activity (RAW264.7 [17]): 36.6%; Activity (RAW264.7 [21]): 512.35 nmol; Activity (RAW264.7 [22]): 5716.66 pg; Activity (RAW264.7 [18]): 88.7%; Activity (RAW264.7 [23]): 810.75 pg; Activity (RAW264.7 [24]): 3325.87 pg; Activity (RAW264.7 [25]): 766.85 nmol; Activity (RAW264.7 [26]): 38.33 pg; Activity (RAW264.7 [19]): 25.3%; Activity (RAW264.7 [20]): 84.5% |
| COc1ccc(-c2cc(-c3ccc4c(c3)CCCC4)nc(NCc3ccccc3)c2C#N)cc1OC | 3010.66 | 99.2 | 38.4 | 915.9 | 720.91 | 2.95 | 94.7 | 3.54 | 5.31 | 5520.55 | 31.29 | 46.3 | 2460.46 | 30.2 | inactive | inactive | – |
| CCOC(=O)COc1nc(-c2ccc3c(c2)CCCC3)cc(-c2ccc(OC)c(OC)c2)c1C#N | 2954.2 | 68.7 | 55.7 | 388.4 | 2.65 | 2.01 | 79.6 | 2.47 | 4.58 | 3945.11 | 22.4 | 27.5 | 66.57 | 21.9 | – | – | – |
| COc1ccc(-c2cc(-c3ccc4c(c3)CCCC4)[nH]c(=S)c2C#N)cc1OC | 3309.3 | 72.8 | 65.4 | 380.12 | 8.58 | 0.9 | 85.4 | 0.85 | 4.53 | 4652.4 | 28.66 | 12.3 | 79.18 | 18.3 | – | – | – |
